Molecular target: PvdQ acylase (Pseudomonas aeruginosa)
Test: PvdQ acylase enzyme activity blockers – biochemical, fluorescence, plate reader, dry powder, set 2, dose response (AID 623985)
Conditions: purified PvdQ, 4-MU laurate fluorescence, 60 min
In short: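 Material: purified P. aeruginosa PvdQ; Quantity: 0.02 µM PvdQ; Medium: 50 mM Tris pH 8.0, 50 mM NaCl, 0.2 mM TCEP, Triton X-100; Reagent: 4-methylumbelliferone laurate substrate at 0.8 mM final; Timing: 30 min pre-incubation plus 60 min reaction, room temperature; Technique: 4-methylumbelliferone fluorescence, excitation 303–367 nm, emission 440–460 nm.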

| Structure (SMILES) | AC50 |
| --- | --- |
| N#CC(c1ccc(Cl)cc1)c1cccc(C(F)(F)F)n1 (stereo unspecified) | 4.16 nM |
| CCCCC(C#N)c1ccc(Cl)cc1 (stereo unspecified) | 56.9 nM |
| Cc1ccc(C(C#N)c2ccc(Cl)cc2)nc1 (stereo unspecified) | 150 nM |
| N#CC(c1ccc(Cl)cc1)c1ccc(Cl)cn1 (stereo unspecified) | 73.3 nM |
| CCCCC(C#N)c1ccc(Cl)cc1Cl (stereo unspecified) | 281 nM |
| COc1cccc(C(C#N)c2ccc(F)cc2)n1 (stereo unspecified) | 124 nM |
| CCCC(C#N)c1ccc(Cl)cc1 (stereo unspecified) | 293 nM |
| N#Cc1cccc(C(C#N)c2ccc(Cl)cc2F)n1 (stereo unspecified) | 46.7 nM |
| N#Cc1cccc(C(C#N)c2ccc(Cl)cc2)n1 (stereo unspecified) | 60.6 nM |
| Cc1ccc(C(C#N)c2ccc(F)cc2)nc1C#N (stereo unspecified) | 96.6 nM |
| CC(C)CC(C#N)c1ccc(Cl)cc1 (stereo unspecified) | 203 nM |
| N#CC(c1ccc(C(F)(F)F)c(Cl)n1)c1ccc(Cl)cc1F (stereo unspecified) | 484 nM |
| N#CC(c1ccc(F)cc1)c1ccc(C(F)(F)F)c(Cl)n1 (stereo unspecified) | 548 nM |
| N#CC(c1ccc(C(F)(F)F)cc1)c1cccc(Cl)n1 (stereo unspecified) | 357 nM |
| N#CC(CC1CC1)c1ccc(Cl)cc1 (stereo unspecified) | 133 nM |
| Cc1ccc(C(C#N)c2ccc(Cl)cc2)nc1C#N (stereo unspecified) | 69.7 nM |
| N#Cc1ccc(C(C#N)c2ccc(Cl)cc2Cl)nc1 (stereo unspecified) | 1940 nM |
| N#Cc1ccc(C(C#N)c2ccc(Cl)cc2)nc1 (stereo unspecified) | 1310 nM |
| N#CC(c1cccc(Cl)n1)c1ccccc1OC(F)(F)F (stereo unspecified) | 754 nM |
| Cc1cccc(C(C#N)c2ccc(Cl)cc2)n1 (stereo unspecified) | 162 nM |
| N#CC(c1ccc(C(F)(F)F)cc1)c1ccc(C(F)(F)F)c(Cl)n1 (stereo unspecified) | 2950 nM |

| Structure (SMILES) | AC50 |
| --- | --- |
| N#CC(c1ccc(Cl)cc1)c1ccc(C(F)(F)F)c(Cl)n1 (stereo unspecified) | 609 nM |
| N#CC(c1ccc(Cl)cc1)c1cccc(Cl)n1 (stereo unspecified) | 17.9 nM |
| CCCCC(C#N)c1ccc(F)cc1 (stereo unspecified) | 45.5 nM |
| N#CC(c1ccc(Cl)cc1)c1ncccc1Cl (stereo unspecified) | < 3 nM |
| Cc1ccc(C(C#N)c2ccccc2OC(F)(F)F)nc1C#N (stereo unspecified) | 328 nM |
| CCCCC(C#N)c1ccc(C(F)(F)F)cc1 (stereo unspecified) | 1590 nM |
| N#CC(c1ccc(F)cc1)c1cccc(C(F)(F)F)n1 (stereo unspecified) | 5.02 nM |
| N#CC(c1ccc(C(F)(F)F)cc1)c1cccc(C(F)(F)F)n1 (stereo unspecified) | 27 nM |
| CC(C#N)(c1ccc(Cl)cc1)c1ccc(C(F)(F)F)cn1 (stereo unspecified) | 1230 nM |
| N#Cc1cccc(C(C#N)c2ccc(Cl)cc2Cl)n1 (stereo unspecified) | 303 nM |
| N#CC(c1cccc(Cl)n1)c1ccc(Cl)cc1F (stereo unspecified) | 22.4 nM |
| N#Cc1cccc(C(C#N)c2ccccc2OC(F)(F)F)n1 (stereo unspecified) | 227 nM |
| N#CC(c1cccc(C(F)(F)F)n1)c1ccc(Cl)cc1F (stereo unspecified) | < 3 nM |
| N#CC(c1ccc(C(F)(F)F)c(Cl)n1)c1ccccc1OC(F)(F)F (stereo unspecified) | 597 nM |
| N#CC(c1cccc(Cl)n1)c1ccc(Cl)cc1Cl (stereo unspecified) | 170 nM |
| N#CC(c1ccc(C(F)(F)F)c(Cl)n1)c1ccc(Cl)cc1Cl (stereo unspecified) | 2440 nM |
| CCCCC(C#N)c1ccc(Cl)cc1F (stereo unspecified) | 315 nM |
| N#CC(c1cccc(C(F)(F)F)n1)c1ccccc1OC(F)(F)F (stereo unspecified) | 376 nM |
| N#CC(c1ccc(Cl)cc1Cl)c1ncccc1Cl (stereo unspecified) | 141 nM |
| N#CC(c1ccc(Cl)cc1)c1ccc(C(F)(F)F)cn1 (stereo unspecified) | 171 nM |

Source: PubChem BioAssay AID623985 (Broad Institute, 2012)
